According to publication PMC6061379 (Clinical Drug Investigation, 2018):
Several values for one entry are separate records, joined by “and”; a condition that tells them apart may be missing. Identical values can stand only once. Like-named read-outs stand apart in the source and are kept apart here.

Legend:
urinary uric acid = assay: Urinary uric acid pharmacodynamics after verinurad 15 mg; format: in vivo, human; details: for AeUR,0–24 h amount of urinary uric acid recovered in urine, mean (SD) / FEUA,0–24 h fractional excretion of uric acid, mean (SD) / ReUR,0–24 h rate of urinary uric acid excretion, mean (SD): following verinurad 15 mg
Procedure, shortened: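 Total-catch urine collected at 6–12 h intervals to 72 h after a single 15 mg dose, with a Day −1 baseline. Urate and creatinine in serum and urine measured by enzymatic method.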

Safety assessments = format: in vivo, human; details: for Number of adverse events / Subjects with adverse events, n (%): treatment-emergent; for Number of adverse events / Subjects with adverse events, n (%) / Number of adverse events of mild severity / Number of adverse events of moderate severity / Severe/life-threatening adverse events / Subjects with adverse events of mild severity, n (%) / Subjects with adverse events of moderate severity, n (%): verinurad 15 mg
Procedure, shortened: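 Males with normal or impaired renal function were housed in the study centre from Day −2 until final procedures after a single 15 mg dose. Assessments covered adverse events (MedDRA v17.0), clinical laboratory tests, vital signs, ECGs and physical examinations. Clinically relevant laboratory abnormalities were graded for severity by the investigator using Rheumatology Common Toxicity Criteria v2.0.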

Plasma protein binding = format: in vitro ADME; details: human
serum urate (sUA) = assay: Serum urate; format: in vivo, human; details: verinurad 15 mg; all groups
Procedure, shortened: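 Single 15 mg dose. Serial serum sampled on Day −1 (baseline) and Day 1 at preset times up to 72 h post-dose. Urate measured enzymatically. Percent change from baseline time-matched to Day −1, with maximal and mean changes derived per renal-function group.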

sUA = details: doses as low as; cited from earlier work
URAT1 = details: read-out: half-maximal inhibitory constant in inhibiting URAT1; cited from earlier work
[1] = format: in vivo, human; details: for AUC0–∞, GLSMR (90% CI) versus normal renal function group / Cmax, GLSMR (90% CI) versus normal renal function group: plasma; for AUC0–∞, GLSMR (90% CI) versus normal renal function group / Cmax, GLSMR (90% CI) versus normal renal function group / CL/F, GLSMR (90% CI) versus normal renal function group / Increase in AUC0–∞ compared to subjects with normal renal function / Increase in Cmax compared to subjects with normal renal function: verinurad 15 mg; for CL/F total body clearance, GM (95% CI): verinurad 15 mg single oral dose, fasted
Procedure, shortened: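 Males aged 18–85 y with sUA 4.5–10 mg/dl, grouped by Cockcroft-Gault eCrCl (normal ≥90, mild 60–<90, moderate 30–<60, severe 15–<30 ml/min). Normal group matched for age and BMI. Single 15 mg dose. Serial blood sampled up to 72 h post-dose; plasma acidified. Parent and metabolites measured by validated LC-MS/MS. Non-compartmental parameters, ln-transformed, fixed-effects model, geometric mean ratios with 90% CI versus normal.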

[2] = humans, cited from earlier work
[3] = Urinary pharmacokinetics after single oral verinurad 15 mg; format: in vivo, human; details: for fe0–72 fraction of drug excreted in urine unchanged from time zero to 72 h, GM (95% CI): verinurad 15 mg single oral dose; for CLR0–72, GLSMR (90% CI) versus normal renal function group / Decrease in renal clearance (CLR0-72) versus normal renal function: verinurad 15 mg
Procedure, shortened: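 Single 15 mg dose given to males grouped by Cockcroft-Gault creatinine clearance. Total-catch urine collected at 6–12 h intervals to 72 h post-dose. Parent and metabolites quantified by validated LC-MS/MS, with the acyl-glucuronide hydrolysed by 2 M KOH and measured as total aglycone. Renal clearance and fraction excreted unchanged over 0–72 h. Ln-transformed parameters compared with the normal group by fixed-effects model; geometric mean ratios with 90% CI.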

[4] = moderate renal impairment (N = 7)
[5] = severe renal impairment (N = 7)
[6] = moderate renal impairment (N = 8)
[7] = verinurad 15 mg single dose, all groups

In the case of `CC(C)(Sc1ccncc1-c1ccc(C#N)c2ccccc12)C(=O)O` [Verinurad], the “AeUR,0–24 h amount of urinary uric acid recovered in urine, mean (SD)” value (“AeUR,0–24 h amount … (SD)” below) (urinary uric acid; mild renal impairment (N = 8)) is reported as 880 (225) mg, the “FEUA,0–24 h fractional excretion of uric acid, mean (SD)” value (“FEUA,0–24 h fractional excretion … (SD)” below) (urinary uric acid; mild renal impairment (N = 8)) is reported as 16.2 (5.68) % and the “ReUR,0–24 h rate of urinary uric acid excretion, mean (SD)” value (shortened to “ReUR,0–24 h rate … (SD)”) (urinary uric acid; mild renal impairment (N = 8)) is reported as 36.6 (9.39) mg/h. For the same molecule, the “AeUR,0–24 h amount … (SD)” value (urinary uric acid; [4]) was 707 (334) mg, the “FEUA,0–24 h fractional excretion … (SD)” value (urinary uric acid; [4]) was 13.0 (7.48) % and the “ReUR,0–24 h rate … (SD)” value (urinary uric acid; [4]) was 29.3 (13.8) mg/h. The “AeUR,0–24 h amount … (SD)” value (urinary uric acid; normal renal function (N = 8)) was 969 (299) mg, the “FEUA,0–24 h fractional excretion … (SD)” value (urinary uric acid; normal renal function (N = 8)) was 13.8 (6.24) % and the “ReUR,0–24 h rate … (SD)” value (urinary uric acid; normal renal function (N = 8)) was 40.1 (12.1) mg/h. The “AeUR,0–24 h amount … (SD)” value (urinary uric acid; [5]) was 393 (144) mg, the “FEUA,0–24 h fractional excretion … (SD)” value (urinary uric acid; [5]) was 12.7 (6.43) % and the “ReUR,0–24 h rate … (SD)” value (urinary uric acid; [5]) was 16.3 (6.02) mg/h. The “Time post-dose by which ReUR returned to baseline” value (urinary uric acid; verinurad 15 mg) was no more than 12 h, the “Subjects with TEAE possibly related to verinurad” value (Safety assessments; control group, oropharyngeal pain and rhinorrhea) was “One subject” and the “Number of adverse events” value (Safety assessments; mild renal impairment (N = 8)) was 3. The “Subjects with adverse events, n (%)” value (Safety assessments; mild renal impairment (N = 8)) was 3 (37.5%), the “Number of adverse events” value (Safety assessments; [6]) was 2 and the “Subjects with adverse events, n (%)” value (Safety assessments; [6]) was 1 (12.5%). For the same molecule, the “Number of adverse events” value (Safety assessments; normal renal function (N = 8)) was 5, the “Subjects with adverse events, n (%)” value (Safety assessments; normal renal function (N = 8)) was 1 (12.5%) and the “Number of adverse events” value (Safety assessments; [5]) was 2. The “Subjects with adverse events, n (%)” value (Safety assessments; [5]) was 2 (28.6%), the Adverse event-related withdrawals (Safety assessments; [7]) was “no AE-related withdrawals” and the “Changes in laboratory values or vital signs” value (Safety assessments; [7]) was “No clinically meaningful changes”. For the same molecule, the Serious adverse events (Safety assessments; [7]) was “no serious AEs”, the Tolerability (Safety assessments; [7]) was “well tolerated” and the “Number of adverse events of mild severity” value (shortened to “Number … of mild severity”) (Safety assessments; mild renal impairment (N = 8)) was 2. The “Number of adverse events of moderate severity” value (from here on “Number … of moderate severity”) (Safety assessments; mild renal impairment (N = 8)) was 1, the Severe/life-threatening adverse events (Safety assessments; mild renal impairment (N = 8)) was 0 and the “Subjects with adverse events of mild severity, n (%)” value (“Subjects … of mild severity, n (%)” for short) (Safety assessments; mild renal impairment (N = 8)) was 2 (25.0%). The “Subjects with adverse events of moderate severity, n (%)” value (“Subjects … of moderate severity, n (%)” below) (Safety assessments; mild renal impairment (N = 8)) was 1 (12.5%), the “Number … of mild severity” value (Safety assessments; [6]) was 1 and the “Number … of moderate severity” value (Safety assessments; [6]) was 1. For the same molecule, the Severe/life-threatening adverse events (Safety assessments; [6]) was 0, the “Subjects … of mild severity, n (%)” value (Safety assessments; [6]) was 1 (12.5%) and the “Subjects … of moderate severity, n (%)” value (Safety assessments; [6]) was 1 (12.5%). For the same molecule, the “Number … of mild severity” value (Safety assessments; normal renal function (N = 8)) was 4, the “Number … of moderate severity” value (Safety assessments; normal renal function (N = 8)) was 1 and the Severe/life-threatening adverse events (Safety assessments; normal renal function (N = 8)) was 0. The “Subjects … of mild severity, n (%)” value (Safety assessments; normal renal function (N = 8)) was 1 (12.5%), the “Subjects … of moderate severity, n (%)” value (Safety assessments; normal renal function (N = 8)) was 1 (12.5%) and the “Number … of mild severity” value (Safety assessments; [5]) was 1. For the same molecule, the “Number … of moderate severity” value (Safety assessments; [5]) was 1, the Severe/life-threatening adverse events (Safety assessments; [5]) was 0 and the “Subjects … of mild severity, n (%)” value (Safety assessments; [5]) was 1 (14.3%). The “Subjects … of moderate severity, n (%)” value (Safety assessments; [5]) was 1 (14.3%), the fraction unbound (Plasma protein binding) was 0.013 to 0.024 and the “Time post-dose at which maximal percent change in sUA occurred” value (serum urate (sUA)) was “approximately 12 h”. For the same molecule, the “Lowest dose providing sUA lowering in humans” value (sUA) was 2.5 mg, the IC50 (URAT1) was 0.036 µM and the “AUC0–∞, GLSMR (90% CI) versus normal renal function group” value ([1]; mild renal impairment) was 124% (88.8–173). The “Cmax, GLSMR (90% CI) versus normal renal function group” value ([1]; mild renal impairment) was 153% (115–203), the “AUC0–∞, GLSMR (90% CI) versus normal renal function group” value ([1]; moderate renal impairment) was 248% (168–366) and the “Cmax, GLSMR (90% CI) versus normal renal function group” value ([1]; moderate renal impairment) was 173% (131–230). For the same molecule, the “AUC0–∞, GLSMR (90% CI) versus normal renal function group” value ([1]; severe renal impairment) was 230% (146–363), the “Cmax, GLSMR (90% CI) versus normal renal function group” value ([1]; severe renal impairment) was 228% (155–336) and the “CL/F total body clearance, GM (95% CI)” value ([1]; mild renal impairment (N = 8)) was 74.8 (53.7–104) L/h. The “CL/F total body clearance, GM (95% CI)” value [1, 4] was 37.3 (23.7–58.9) L/h, the “CL/F total body clearance, GM (95% CI)” value ([1]; normal renal function (N = 8)) was 92.6 (68.7–125) L/h and the “CL/F total body clearance, GM (95% CI)” value [1, 5] was 40.3 (22.6–71.7) L/h. For the same molecule, the “CL/F, GLSMR (90% CI) versus normal renal function group” value ([1]; mild renal impairment) was 80.8% (57.9–113), the “Increase in AUC0–∞ compared to subjects with normal renal function” value (shortened to “Increase in AUC0–∞ compared to subjects”) ([1]; mild renal impairment) was 24% and the “Increase in Cmax compared to subjects with normal renal function” value (shortened to “Increase in Cmax compared to subjects”) ([1]; mild renal impairment) was 53%. For the same molecule, the “CL/F, GLSMR (90% CI) versus normal renal function group” value ([1]; moderate renal impairment) was 40.3% (27.3–59.5), the “Increase in AUC0–∞ compared to subjects” value ([1]; moderate renal impairment) was 148% and the “Increase in Cmax compared to subjects” value ([1]; moderate renal impairment) was 73%. The “CL/F, GLSMR (90% CI) versus normal renal function group” value ([1]; severe renal impairment) was 43.5% (27.5–68.7), the “Increase in AUC0–∞ compared to subjects” value ([1]; severe renal impairment) was 130% and the “Increase in Cmax compared to subjects” value ([1]; severe renal impairment) was 128%. The “Parent drug excreted unchanged in urine” value ([2]; ref 21) was “about 2%”, the “Parent drug excreted unchanged in urine” value ([2]; ref 26) was “about 2%” and the “fe0–72 fraction of drug excreted in urine unchanged from time zero to 72 h, GM (95% CI)” value [3, 4] was 1.05 (0.561–1.96) %. The “fe0–72 fraction of drug excreted in urine unchanged from time zero to 72 h, GM (95% CI)” value ([3]; normal renal function (N = 8)) was 0.814 (0.508–1.31) %, the “fe0–72 fraction of drug excreted in urine unchanged from time zero to 72 h, GM (95% CI)” value [3, 5] was 0.362 (0.202–0.647) % and the “CLR0–72, GLSMR (90% CI) versus normal renal function group” value ([3]; mild renal impairment) was 95.4% (60.6–150). The “Decrease in renal clearance (CLR0-72) versus normal renal function” value (“Decrease in renal clearance” for short) ([3]; mild renal impairment) was 5% and 4.6%, the “CLR0–72, GLSMR (90% CI) versus normal renal function group” value ([3]; moderate renal impairment) was 58.3% (30.2–113) and the “Decrease in renal clearance” value ([3]; moderate renal impairment) was 42%. For the same molecule, the “CLR0–72, GLSMR (90% CI) versus normal renal function group” value ([3]; severe renal impairment) was 21.2% (13.6–32.8) and the “Decrease in renal clearance” value ([3]; severe renal impairment) was 79%.
